Source: ChEMBL document CHEMBL1128666, “Synthesis and antimicrobial and toxicological studies of amino acid and peptide derivatives of kanamycin A and netilmicin” (J Med Chem, 1995)
≈ marks a conversion by molar mass, not a printed value. Where “and” joins values, the source holds several entries; their conditions need not be identical. Equal entries are not always repeated.

Key:
Serratia marcescens = experiment: Minimum inhibitory concentration measured against Serratia marcescens; type: functional
Procedure, shortened: (§1)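 Strains were clinical isolates from the microbiology laboratories of Cliniques Universitaires St-Luc and Hôpital Brugmann, Brussels, and were characterized there. Compounds were tested as sulfate salts, which were stable in distilled water at pH 7.0 for at least 24 h. MIC was the highest dilution giving no visible growth, expressed in mg/L of free base.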

Escherichia coli [1] = experiment: Minimum inhibitory concentration (MIC) was measured against Escherichia coli ATCC 25922.; type: functional
Escherichia coli [2] = experiment: Minimum inhibitory concentration (MIC) was measured against Escherichia coli ATCC 35218.; type: functional
Procedure, shortened: (§2)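 Strains from ATCC; compounds tested as sulfate salts (stable ≥24 h in water at pH 7.0). MIC taken as highest dilution with no visible bacterial growth, expressed in mg/L of free base.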

Staphylococcus aureus [3] = experiment: microbe, parasite or virus in culture; details: ATCC 25923
Pseudomonas aeruginosa [4] = experiment: Minimum inhibitory concentration (MIC) was measured against Pseudomonas aeruginosa ATCC 27853.; type: functional
Acinetobacter baumannii = experiment: Minimum inhibitory concentration (MIC) was measured against Acinetobacter baumanni ATCC 19606.; type: functional; procedure, shortened: as §2
Acinetobacter lwoffii = experiment: microbe, parasite or virus in culture; details: ATCC 17986
Pseudomonas aeruginosa [5] = experiment: Minimum inhibitory concentration (MIC) was measured against Pseudomonas aeruginosa.; type: functional; procedure, shortened: as §1
Enterobacter cloacae = experiment: Minimum inhibitory concentration (MIC) was measured against Enterobacter cloacae.; type: functional; procedure, shortened: as §1
Escherichia coli [6] = experiment: Minimum inhibitory concentration (MIC) was measured against Escherichia coli.; type: functional; procedure, shortened: as §1
Enterococcus faecalis = experiment: Minimum inhibitory concentration (MIC) was measured against Enterococcus faecalis ATCC 29212.; type: functional
Staphylococcus aureus [7] = experiment: Minimum inhibitory concentration (MIC) was measured against Staphylococcus aureus.; type: functional; procedure, shortened: as §1
Citrobacter freundii = experiment: Minimum inhibitory concentration (MIC) was measured against Citrobacter freundii.; type: functional; procedure, shortened: as §1
[8] = target: T1, Phospholipase A1 member A (Rattus norvegicus, UniProt P97535); experiment: IC50 was measured as concentration causing 50% inhibition of lysosomal phospholipase A1 activity.
T1 sequence (P97535 whole entry): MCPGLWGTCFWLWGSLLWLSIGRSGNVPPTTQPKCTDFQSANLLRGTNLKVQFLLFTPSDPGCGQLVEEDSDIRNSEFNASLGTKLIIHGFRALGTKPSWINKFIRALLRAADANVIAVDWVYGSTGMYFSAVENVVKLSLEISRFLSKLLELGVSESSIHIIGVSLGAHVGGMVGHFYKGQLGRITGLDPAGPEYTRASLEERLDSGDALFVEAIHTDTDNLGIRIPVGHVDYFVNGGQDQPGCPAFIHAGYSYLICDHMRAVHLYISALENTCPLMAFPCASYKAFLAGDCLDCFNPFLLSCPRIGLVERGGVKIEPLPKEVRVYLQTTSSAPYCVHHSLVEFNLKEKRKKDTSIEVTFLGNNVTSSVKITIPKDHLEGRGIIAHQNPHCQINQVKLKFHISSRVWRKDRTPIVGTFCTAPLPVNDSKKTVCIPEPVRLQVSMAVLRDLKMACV

[9] = Serratia marcescens, read-out: MIC
[10] = Pseudomonas aeruginosa, read-out: MIC
[11] = Enterobacter cloacae, read-out: MIC

Compound | MIC (Serratia marcescens) | MIC (Serratia marcescens; [9]) | MIC (Escherichia coli [1]) | MIC (Escherichia coli [2]) | MIC (Staphylococcus aureus [3]) | MIC (Pseudomonas aeruginosa [4]) | MIC (Acinetobacter baumannii) | MIC (Acinetobacter lwoffii) | MIC (Pseudomonas aeruginosa [5]; [10]) | MIC (Enterobacter cloacae) | MIC (Enterobacter cloacae; [11]) | MIC (Escherichia coli [6]) | MIC (Enterococcus faecalis) | MIC (Staphylococcus aureus [7]) | MIC (Citrobacter freundii) | MIC (Pseudomonas aeruginosa [5]) | IC50 [8]
CC(N)C(=O)NC1CC(N)C(OC2OC(CN)C(O)C(O)C2O)C(O)C1OC1OC(CO)C(O)C(N)C1O (stereo not given) | >128 mg/L | 128 mg/L (≈ 230 µM) | 128 µg/mL (≈ 230 µM) | 64 µg/mL (≈ 115 µM) | 16 µg/mL (≈ 28.8 µM) | > 128 µg/mL | 128 µg/mL (≈ 230 µM) | > 128 µg/mL | > 128 µg/mL | >128 µg/mL | 64 µg/mL (≈ 115 µM) | > 128 µg/mL | > 128 µg/mL | > 128 µg/mL | 64 µg/mL (≈ 115 µM) |  | 
CCNC1CC(N)C(OC2OC(CNC(=O)C(C)N)=CCC2N)C(O)C1OC1OCC(C)(O)C(NC)C1O (stereo not given) | >128 mg/L | 128 mg/L (≈ 234 µM) | 128 µg/mL (≈ 234 µM) | 32 µg/mL (≈ 58.5 µM) | 32 µg/mL (≈ 58.5 µM) | > 128 µg/mL | > 128 µg/mL | 128 µg/mL (≈ 234 µM) | > 128 µg/mL |  | > 128 µg/mL | > 128 µg/mL | 128 µg/mL (≈ 234 µM) | > 128 µg/mL | 32 µg/mL (≈ 58.5 µM) |  | 
NCC[C@H](O)C(=O)N[C@@H]1C[C@H](N)[C@@H](O[C@H]2O[C@H](CN)[C@@H](O)[C@H](O)[C@H]2O)[C@H](O)[C@H]1O[C@H]1O[C@H](CO)[C@@H](O)[C@H](N)[C@H]1O [AMIKACIN] |  |  | 8 µg/mL (≈ 13.7 µM) | 2 µg/mL (≈ 3.42 µM) | 4 µg/mL (≈ 6.83 µM) | 32 µg/mL (≈ 54.6 µM) | 16 µg/mL (≈ 27.3 µM) | 32 µg/mL (≈ 54.6 µM) | 64 µg/mL (≈ 109 µM) |  |  | 128 µg/mL (≈ 219 µM) | 64 µg/mL (≈ 109 µM) | 32 µg/mL (≈ 54.6 µM) | 4 µg/mL (≈ 6.83 µM) | 64 µg/mL (≈ 109 µM) | 
CN[C@@H]1[C@@H](O)[C@@H](O[C@@H]2[C@@H](O)[C@H](O[C@H]3O[C@H](CN)[C@@H](O)[C@H](O)[C@H]3O)[C@@H](N)C[C@H]2NC(=O)[C@@H](O)CN)OC[C@]1(C)O [ISEPAMICIN] |  |  | 8 µg/mL (≈ 14 µM) | 2 µg/mL (≈ 3.51 µM) | 4 µg/mL (≈ 7.02 µM) | 16 µg/mL (≈ 28.1 µM) | 32 µg/mL (≈ 56.2 µM) | 16 µg/mL (≈ 28.1 µM) | 64 µg/mL (≈ 112 µM) | 8 µg/mL (≈ 14 µM) | 4 µg/mL (≈ 7.02 µM) | 32 µg/mL (≈ 56.2 µM) | 64 µg/mL (≈ 112 µM) | 2 µg/mL (≈ 3.51 µM) | 4 µg/mL (≈ 7.02 µM) | 64 µg/mL (≈ 112 µM) | 
NC[C@H]1O[C@H](O[C@H]2[C@H](O)[C@@H](O[C@H]3O[C@H](CO)[C@@H](O)[C@H](N)[C@H]3O)[C@H](N)C[C@@H]2N)[C@H](O)[C@@H](O)[C@@H]1O [KANAMYCIN] |  |  | 8 µg/mL (≈ 16.5 µM) | 2 µg/mL (≈ 4.13 µM) | 1 µg/mL (≈ 2.06 µM) | > 128 µg/mL | 4 µg/mL (≈ 8.26 µM) | 16 µg/mL (≈ 33 µM) | > 128 µg/mL |  |  | > 128 µg/mL | 32 µg/mL (≈ 66 µM) | > 128 µg/mL | 4 µg/mL (≈ 8.26 µM) |  | 
CCN[C@@H]1C[C@H](N)[C@@H](O[C@H]2OC(CN)=CC[C@H]2N)[C@H](O)[C@H]1O[C@H]1OC[C@](C)(O)[C@H](NC)[C@H]1O [NETILMICIN] |  |  | 1 µg/mL (≈ 2.1 µM) | 0.5 µg/mL (≈ 1.05 µM) | 0.25 µg/mL (≈ 0.526 µM) | 8 µg/mL (≈ 16.8 µM) | 32 µg/mL (≈ 67.3 µM) | 32 µg/mL (≈ 67.3 µM) | 64 µg/mL (≈ 135 µM) |  |  | > 128 µg/mL | 4 µg/mL (≈ 8.41 µM) | 8 µg/mL (≈ 16.8 µM) | 0.25 µg/mL (≈ 0.526 µM) | >128 µg/mL | 
GENTAMICIN [listing 1 of 2 here] |  |  |  |  |  |  |  |  |  |  |  |  |  |  |  |  | 45 µg/mL
GENTAMICIN [listing 2 of 2 here] | 4 µg/mL (2×) and 8 µg/mL (2×) |  | 4 µg/mL | 1 µg/mL |  | 8 µg/mL | 32 µg/mL |  |  | 32 µg/mL |  | 16 µg/mL | 16 µg/mL | > 128 µg/mL | 1 µg/mL | 64 µg/mL and > 128 µg/mL | 
